Sampled rows, rich in hits. Any-hit rate of the full collection: about 1.1%.
Tb MetRS inh – Trypanosoma brucei MetRS inhibition | purified T. brucei MetRS, ATP depletion, Kinase-Glo luminescence | inhibition, % at 11.9 µM | 0.4% of 360,000 active;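 active = inhibition above a per-plate cutoff of the control wells' mean inhibition plus 3 SD, cut at about 5.5% in these data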;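 note: 0% = DMSO wells median and 100% = median of wells with control inhibitor compound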
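Dosing: 11.9 µM compound single dose, 0.9% DMSO; Assay system: purified T. brucei MetRS enzyme; Measured by: Kinase-Glo luciferase luminescence reporting remaining unconsumed ATP; Schedule: 15 min plus 2 h at 25 °C.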
SKN-1 block – C. elegans SKN-1 inhibition. C. elegans VP596 Pgst-4::GFP/RFP ratio, acrylamide-induced, 24 h. inhibition, % at 21.8 µM. 0.49% of 360,000 active. AID 624304;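 active = interference check ratio from 0.5 to 1.5 plus GFP to RFP signal ratio inhibition reaching or exceeding a fixed threshold, cut at about 30% in these data, passing the limit was not always enough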
GC-B act – GC-B (human) receptor activation. activation, % at 10 µM. HEK293-GC-B cells, CNP EC30, cGMP TR-FRET; 0% at EC30 CNP, 100% saturating CNP. 0.11% of 370,000 active. P20594;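 active = activation at 10 µM reaching about 35% in either raw or pattern-adjusted values, limit read from the data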
Target sequence (P20594 whole entry, looked up): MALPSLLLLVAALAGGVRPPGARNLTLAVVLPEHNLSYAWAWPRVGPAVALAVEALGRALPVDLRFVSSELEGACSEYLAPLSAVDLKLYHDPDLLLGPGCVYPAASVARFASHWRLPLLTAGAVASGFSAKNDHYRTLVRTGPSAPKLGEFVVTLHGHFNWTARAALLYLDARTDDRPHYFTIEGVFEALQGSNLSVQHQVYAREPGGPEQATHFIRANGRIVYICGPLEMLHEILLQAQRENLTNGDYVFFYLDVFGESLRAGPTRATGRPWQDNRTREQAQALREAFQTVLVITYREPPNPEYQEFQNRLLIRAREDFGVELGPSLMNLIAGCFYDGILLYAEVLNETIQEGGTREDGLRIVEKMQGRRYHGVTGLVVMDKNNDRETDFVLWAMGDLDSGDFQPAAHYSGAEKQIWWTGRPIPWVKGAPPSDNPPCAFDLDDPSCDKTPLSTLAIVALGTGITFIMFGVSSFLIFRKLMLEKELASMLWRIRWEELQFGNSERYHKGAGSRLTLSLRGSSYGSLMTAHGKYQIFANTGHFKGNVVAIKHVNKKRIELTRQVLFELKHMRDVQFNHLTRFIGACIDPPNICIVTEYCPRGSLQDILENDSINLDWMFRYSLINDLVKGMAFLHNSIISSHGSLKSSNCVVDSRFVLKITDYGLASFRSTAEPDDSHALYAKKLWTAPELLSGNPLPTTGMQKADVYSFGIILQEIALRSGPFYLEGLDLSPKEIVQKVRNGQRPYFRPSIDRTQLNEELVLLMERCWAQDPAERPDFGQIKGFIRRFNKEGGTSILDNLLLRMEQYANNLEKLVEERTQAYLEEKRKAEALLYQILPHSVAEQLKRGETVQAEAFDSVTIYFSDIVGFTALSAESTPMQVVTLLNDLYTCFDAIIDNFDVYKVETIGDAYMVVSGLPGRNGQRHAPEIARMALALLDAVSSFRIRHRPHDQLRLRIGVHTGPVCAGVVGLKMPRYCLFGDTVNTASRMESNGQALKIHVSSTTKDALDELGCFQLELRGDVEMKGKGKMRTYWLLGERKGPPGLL
NPR1 activator – GC-A (human) enzyme activation; AID 1671463; activation, % at 10 µM; HEK293 GC-A cells, cGMP TR-FRET, EC30 ANP; 0% at EC30 ANP, 100% saturating ANP; 0.14% of 370,000 active; P16066; in the data active = activation above about 40%
A1 inh – inhibitors of the anti-apoptotic protein A1, read as caspase activation; caspase activation, % (concentration not given with the values); MEF A1-2A-BIM cells, Caspase-Glo 3/7 luminescence, 3 h; percent of clofoctol response, vehicle zero; 0.066% of 330,000 active;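 active = over half of replicate activation scores above 10%, or exactly half above 10 with the replicate mean above 10; inconclusive = replicate mean below 10 yet half the replicates above 10; inactive = over half of replicates below 10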
MT1-MMP act inh – blocks activation of human MT1-MMP; P50281; HT1080 RFP-PRO-GFP cells, GFP/RFP ratio fluorescence, overnight; percent of plate control window, DMSO zero; GFP/RFP ratio change, % at 20 µM; 0.061% of 360,000 active; AID 651647;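 active = GFP/RFP ratio change of at least 30% with cell ATP level not reduced by more than half and red fluorescence within 50% of control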
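Assay system: RFP-PRO-GFP reporter HT1080 cells; read-out basis: GFP/RFP fluorescence ratio; benchmarks: DMSO wells and RFP-L50D-GFP cells; doses: 20 µM single dose, 1% DMSO; schedule: overnight cell settling, then overnight compound exposure, 37 °C, 5% CO2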
Tb MetRS conf – confirmation of Trypanosoma brucei MetRS inhibitors. AID 624412. 93% of 1,400 active. inhibition, % at 11.9 µM. shares compounds with Tb MetRS inh. T. brucei MetRS enzyme, luminescence (ATP depletion); in the data active = inhibition above about 7%
Jurkat tox – counter-screen for T. brucei MetRS inhibitors: Jurkat cell cytotoxicity; shares compounds with Tb MetRS inh; 12% of 1,400 active; Jurkat cells viability, ATP luminescence; inhibition, % at 8.3 µM; AID 624413; in the data active = inhibition above about 15%;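 note: 0% = vehicle and 100% = reference inhibitor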
Tb MetRS inh FP – T. brucei MetRS inhibition, orthogonal assay. shares compounds with Tb MetRS inh. purified T. brucei MetRS, fluorescence polarization. inhibition, % at 11.9 µM. 44% of 1,400 active; in the data active = inhibition above about 17%;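 note: 0% = vehicle wells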
Active calls of the source: *; ? = inconclusive; / = no result given.

SMILES	Tb MetRS inh	SKN-1 block	GC-B act	NPR1 activator	A1 inh	MT1-MMP act inh	Tb MetRS conf	Jurkat tox	Tb MetRS inh FP
CCn1c(C)cc2c(c1=O)C(c1ccc3c(c1)OCO3)C(C#N)=C(N)O2 (stereo not drawn)	23*	-10	2	0	1	-4	2	4	3
CCn1c(=O)n(CC(=O)N2CCN(C(C)=O)CC2)c(=O)c2ccccc21	/	/	-6	6	/	/	/	/	/
CC(C)(C)[C@H]1C=C(C(=O)NCc2nc3ccccc3[nH]2)O[C@@H](OCCCCO)C1	57*	12	2	2	3	0	97*	-6	61*
C=CCNC(=S)NNC(=O)Cn1c(-c2ccccc2)cc(=O)n2ncnc12	10*	-7	-4	4	0	-3	17*	11	12
CC(C)(C)c1ccc(-c2csc(N3CCC(C(N)=O)CC3)n2)cc1	/	/	-11	0	/	/	/	/	/
CC(C(=O)Nc1cccc([N+](=O)[O-])c1)[n+]1ccccc1 (stereo not drawn)	1	6	3	3	0	-2	/	/	/
CCOC(=O)[C@@]12CCCC3=C1N(CCC3)C(=O)[C@H]2CC(=O)NCc1ccc(C)o1	/	/	-1	0	/	/	/	/	/
Cc1cc(N=Cc2c(O)n(-c3ccc(C)c(C)c3)c(=O)c3ccccc23)no1	/	/	2	3	/	/	/	/	/
COC(=O)c1cccc(NC(=O)Cn2nnc3ccccc32)c1	14*	-4	-5	-6	0	-3	27*	-1	15
CN[C@H]1C[C@H]2c3cc(-c4ccc5c(c4)OCO5)ccc3CCN2C[C@H]1[C@H](C)O	/	/	0	-2	/	/	/	/	/
Clc1ccc(-c2nnc3n2N=C(c2ccc(-c4ccccc4)cc2)CS3)cc1	/	/	-7	-9	/	/	/	/	/
COc1ccc(-c2cc(=O)n(CCC#N)[nH]2)cc1	16*	6	9	-1	1	7	2	2	4
N#Cc1ccc(NC(=O)COC(=O)CCNS(=O)(=O)c2ccccc2)cc1	1	14	-4	0	0	-1	/	/	/
Cc1ccc(C)c(NC(=O)CN(C)C(=O)c2cccc(S(=O)(=O)N(C)C)c2)c1	0	4	-2	6	0	6	/	/	/
Cc1c(NS(=O)(=O)c2cc(C(=O)NCc3cccc(Cl)c3)ccc2Cl)c(=O)n(-c2ccccc2)n1C	11*	-8	1	-1	/	2	34*	0	24*
C[C@H](O)[C@@H]1CN2CCc3c([nH]c4ccccc34)[C@@H]2C[C@@H]1N(C)C(=O)Nc1cc(Cl)cc(Cl)c1	29*	17	-12	-17	/	-15	58*	9	37*
CCOC(=O)Cn1ccc(O)c(Cc2ccc(Cl)cc2Cl)c1=O	23*	23	1	1	0	4	38*	5	16
C[C@H](CO)N1C[C@H](C)[C@@H](CN(C)S(=O)(=O)c2ccccc2)Oc2c(NC(=O)Nc3ccccc3)cccc2C1=O	16*	33	-1	0	/	-4	35*	-3	10
COC(=O)[C@]12C[C@H](CC(=O)N3CCCC3)C(=O)N(Cc3cccc4ccccc34)C1=C[C@H](C1CCCC1)O[C@@H]2C	/	/	-8	-11	/	/	/	/	/
Cc1ccc2nc(-c3ccc(NC(=O)CSc4nnc(-c5cc(C)[nH]n5)n4N)cc3)sc2c1	/	/	2	6	/	/	/	/	/
O=C(Nc1ccc(Cl)c(Cl)c1)OCCNC(=O)c1cccc(Cl)c1	40*	-20	-8	-10	0	4	58*	5	35*
COC(=O)[C@H](CC(C)C)N1Cc2nnn(CC3CCCCC3)c2-c2cc(F)ccc2S1(=O)=O	/	/	3	2	/	/	/	/	/
Cc1ccc2[nH]c(CSc3ccccc3)cc(=O)c2c1	11*	22	1	-7	1	-2	23*	5	-2
COc1ccc(CNc2ncnc3c2[nH]c2ccccc23)cc1	88*	19	11	15	0	7	94*	24*	73*
CC1=NN(c2ccc(F)cc2)C(=O)C1C(c1cccc(O)c1)c1c(C)[nH]n(-c2ccc(F)cc2)c1=O (stereo not drawn)	19*	27	1	2	0	6	3	-6	2
SMILES	Tb MetRS inh	SKN-1 block	GC-B act	NPR1 activator	A1 inh	MT1-MMP act inh	Tb MetRS conf	Jurkat tox	Tb MetRS inh FP
O=C(CSc1ccc(-c2nc3ccccc3[nH]2)cn1)Nc1ccc(S(=O)(=O)NC2CC2)cc1	64*	8	10	5	0	10	69*	9	75*
COc1ccc(Cc2nnc(NC(=O)Nc3ccccc3)s2)cc1OC	7.0*	8	5	4	0	0	21*	6	15
O=C(NCCc1nc2ccccc2[nH]1)/C(=C/c1ccc2c(c1)OCO2)NC(=O)c1ccc(Cl)cc1Cl	8.0*	13	-1	-6	0	2	11*	0	5
COc1ccc(CCNC(=O)Cn2ncc3c2-c2cc(C)ccc2OC3)cc1	/	/	-1	-10	/	/	/	/	/
O=C(NCc1cccc(Cl)c1)NCc1cccc(Cl)c1	6.2*	2	-4	-5	1	/	9.3*	9	8
Cc1nc(N2CCN(C(=O)C3CCCCC3)CC2)c2c3c(sc2n1)CCCC3	/	/	-7	-5	/	/	/	/	/
Cc1ccc(NC(=O)C2CCCN(c3nnc(-n4cccc4)s3)C2)c(C)c1 (stereo not drawn)	/	/	-9	-3	/	/	/	/	/
N#CC1=C(N)Oc2cc(N)ccc2C1c1cccc(Br)c1 (stereo not drawn)	34*	14	6	46*	0	10	2	75*	10
CC1CCC(NC(=O)c2ccc(-n3cncn3)c([N+](=O)[O-])c2)CC1 (stereo not drawn)	12*	1	0	6	0	1	52*	-4	24*
C#Cc1ccc([C@@H]2C=C(C(=O)NCc3nc4ccccc4[nH]3)O[C@H](OCC)[C@H]2CCCO)cc1	28*	13	-4	-1	2	-5	51*	6	33*
O=C(NNC(=O)c1cc(-c2ccc(Cl)cc2Cl)nc2ccccc12)Nc1ccccc1	39*	-10	7	-8	0	3	95*	1	80*
O=C(NCCc1nc2ccccc2[nH]1)c1ccc([N+](=O)[O-])cc1	36*	2	0	1	-1	0	58*	4	29*
CCCN1C(=O)/C(=C/c2c(NCCCOCC)nc3c(C)cccn3c2=O)SC1=S	-1	9	-9	-3	/	-176	/	/	/
COc1ccc(NC(=O)c2cc3c(C)nn(-c4ccccc4)c3s2)cc1	/	/	3	12	/	/	/	/	/

From PubChem
